ChEMBL document CHEMBL5316292 (J Med Chem, 2023)
Calls of active or inactive are those of the source. No cut-off for these calls is given here.

How the values were obtained:
[1] = target: T1, Bromodomain-containing protein 3 (Homo sapiens, UniProt Q15059); experiment: Binding affinity to human partial length BRD3 BD2 (G306 to P416 residues) expressed in bacterial expression system assessed as change in melting temperature at 50 uM at 20 to 85 degreeC by SYPRO orange staining based thermal shift assay
In short: (§1)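 DSF thermal shift. 10 µM BD in 50 mM HEPES, 500 mM NaCl pH 7.5, with 50 µM compound or DMSO-matched control and 1:1000 Sypro Orange (ex 465/em 590 nm). Ramp 20–85 °C at 0.03 °C/s. Tm taken as the midpoint between fluorescence max and min. At least three independent experiments, SEM in °C.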
Target sequence in this assay (Q15059 2-726 limits assumed): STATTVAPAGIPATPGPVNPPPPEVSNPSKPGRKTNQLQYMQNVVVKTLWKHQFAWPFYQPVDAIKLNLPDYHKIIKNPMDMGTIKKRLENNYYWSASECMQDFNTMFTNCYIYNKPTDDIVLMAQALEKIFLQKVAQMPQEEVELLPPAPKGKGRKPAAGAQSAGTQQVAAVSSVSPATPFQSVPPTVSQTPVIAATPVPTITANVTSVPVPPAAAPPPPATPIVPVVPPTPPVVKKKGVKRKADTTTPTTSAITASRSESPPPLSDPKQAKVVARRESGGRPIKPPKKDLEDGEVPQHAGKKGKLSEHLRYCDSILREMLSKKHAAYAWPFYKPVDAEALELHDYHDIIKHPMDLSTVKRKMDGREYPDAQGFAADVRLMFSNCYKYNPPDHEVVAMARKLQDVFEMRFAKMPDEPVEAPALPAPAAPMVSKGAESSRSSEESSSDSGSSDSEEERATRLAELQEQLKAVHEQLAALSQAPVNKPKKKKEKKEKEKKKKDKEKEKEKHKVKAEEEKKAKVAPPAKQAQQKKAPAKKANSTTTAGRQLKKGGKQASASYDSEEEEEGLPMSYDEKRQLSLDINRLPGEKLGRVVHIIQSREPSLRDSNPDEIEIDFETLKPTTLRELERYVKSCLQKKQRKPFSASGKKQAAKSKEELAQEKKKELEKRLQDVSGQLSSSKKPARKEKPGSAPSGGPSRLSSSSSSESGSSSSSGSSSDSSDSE

MDA-MB-231 = experiment: Effect on BET mRNA levels in human MDA-MB-231 cells at 0.025 to 2.5 uM incubated for 24 hrs by qRT-PCR analysis; type: functional, cell-based; conditions: dose 0.025-2.5 µM
In short: (§2)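 MDA-MB-231 cells treated for 24 h at doses rising tenfold from 25 nM to 2.5 µM. Gene expression measured by qRT-PCR. SEM, n = 3.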

[2] = target: T1, Bromodomain-containing protein 3; experiment: Induction of BRD3 degradation in human PC-3 cells incubated for 16 hrs by immunoblotting analysis; type: cell-based
In short: (§3)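 MDA-MB-231 or PC-3 cells at 50% confluence in DMEM/10% FBS/pen-strep, treated 16 h with doses falling tenfold from 10 µM to 1 nM. RIPA lysates immunoblotted for BRD2, BRD3 and BRD4 with GAPDH as control. DC50 derived from band densitometry. SEM, n = 2.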

[3] = target: T2, Bromodomain-containing protein 4 (Homo sapiens, UniProt O60885); experiment: Induction of BRD4 degradation in human MDA-MB-231 cells at 10 uM incubated for 8 hrs in presence of MG132 by immunoblotting analysis; type: cell-based
VCaP [4] = experiment: Downregulation of ERG gene levels in human VCaP cells incubated for 24 hrs by qRT-PCR analysis; type: functional, cell-based; conditions: dose 25-2500 nM
In short: (§4)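 VCaP cells grown to 50% confluence, then treated with compound or DMSO (Methods state 16 h, legend states 24 h). Total RNA isolated, cDNA made from 1 µg RNA, SYBR Green qPCR run in triplicate. Expression by ΔΔCt, normalised to GAPDH. Three independent experiments, SEM.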

[5] = target: T3, Bromodomain-containing protein 2 (Homo sapiens, UniProt P25440); experiment: Binding affinity to human partial length BRD2 BD1 (K71 to N194 residues) expressed in bacterial expression system using H4K5acIC8acK12acK16ac-biotinylated peptide as substrate preincubated for 30 mins followed by substrate addition by AlphaScreen assay
In short: (§5)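 AlphaScreen. Biotinylated H4K5acK8acK12acK16ac peptide added at equal concentration to protein for 30 min. Donor and acceptor beads (25 µg/mL each) added, ≥1 h in the dark. Triplicate, curve-fitted, SEM.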
Target sequence in this assay (P25440 whole entry, the tested form may be a part): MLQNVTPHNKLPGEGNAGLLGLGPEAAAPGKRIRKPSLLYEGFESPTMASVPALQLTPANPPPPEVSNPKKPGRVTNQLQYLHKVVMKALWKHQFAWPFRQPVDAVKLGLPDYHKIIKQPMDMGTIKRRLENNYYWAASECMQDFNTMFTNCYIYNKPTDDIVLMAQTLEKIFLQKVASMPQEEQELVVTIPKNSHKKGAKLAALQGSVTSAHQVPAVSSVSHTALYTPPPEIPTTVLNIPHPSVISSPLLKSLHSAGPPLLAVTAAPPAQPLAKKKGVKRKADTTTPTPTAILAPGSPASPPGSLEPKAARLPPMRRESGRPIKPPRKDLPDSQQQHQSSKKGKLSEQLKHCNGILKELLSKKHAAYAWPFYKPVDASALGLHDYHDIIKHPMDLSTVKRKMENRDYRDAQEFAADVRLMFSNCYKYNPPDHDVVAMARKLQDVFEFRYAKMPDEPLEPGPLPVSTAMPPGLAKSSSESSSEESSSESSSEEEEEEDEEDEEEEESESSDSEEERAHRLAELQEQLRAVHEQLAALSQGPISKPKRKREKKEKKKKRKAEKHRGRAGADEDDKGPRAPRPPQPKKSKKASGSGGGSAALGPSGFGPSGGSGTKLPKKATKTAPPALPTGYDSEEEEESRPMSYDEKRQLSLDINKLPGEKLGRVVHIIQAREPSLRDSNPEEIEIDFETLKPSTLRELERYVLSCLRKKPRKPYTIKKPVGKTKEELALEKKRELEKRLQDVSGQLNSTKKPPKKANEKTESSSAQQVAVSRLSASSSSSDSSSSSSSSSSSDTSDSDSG

[6] = target: T3, Bromodomain-containing protein 2; experiment: Binding affinity to human partial length BRD2 BD2 (E348to D455 residues) expressed in bacterial expression system using H4K5acIC8acK12acK16ac-biotinylated peptide as substrate preincubated for 30 mins followed by substrate addition by AlphaScreen assay; in short: as §5
Target sequence in this assay (P25440 whole entry, the tested form may be a part): as above

VCaP [7] = experiment: Downregulation of TMPRSS2 gene levels in human VCaP cells incubated for 24 hrs by qRT-PCR analysis; type: functional, cell-based; conditions: dose 25-2500 nM; in short: as §4
[8] = Antiproliferative activity against human Androgen-resistant 22Rv1 cells assessed as reduction in cell viability measured after 72 hrs by MTS assay; type: functional, cell-based; conditions: 22Rv1, 72 h
In short: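 MTS viability assay run in triplicate wells. Serial dilutions in DMSO were given, with DMSO as negative control and doxorubicin as positive control, and incubated 72 h. MTS reagent was added for 2 h and absorbance read at 490 nm. % cytotoxicity = (A_medium − A_treatment)/A_medium × 100. EC50 ± SD was taken from dose-response curves of at least three independent experiments.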

[9] = target: T3, Bromodomain-containing protein 2; experiment: Binding affinity to human partial length BRD2 BD1 (K71 to N194 residues) expressed in bacterial expression system assessed as change in melting temperature at 50 uM at 20 to 85 degreeC by SYPRO orange staining based thermal shift assay; in short: as §1
Target sequence in this assay (P25440 whole entry, looked up, the tested form may be a part): as the sequence (P25440 whole entry, the tested form may be a part) above

[10] = target: T2, Bromodomain-containing protein 4; experiment: Induction of BRD4 degradation in human MDA-MB-231 cells incubated for 16 hrs by immunoblotting analysis; type: cell-based; in short: as §3
[11] = target: T2, Bromodomain-containing protein 4; experiment: Binding affinity to human partial length BRD4 BD1 (N44 to E168 residues) expressed in bacterial expression system using H4K5acIC8acK12acK16ac-biotinylated peptide as substrate preincubated for 30 mins followed by substrate addition by AlphaScreen assay
VCaP [12] = experiment: Downregulation of PSA […] expression in human VCaP cells incubated for 24 hrs by qRT-PCR analysis; type: functional, cell-based; conditions: dose 25-2500 nM; in short: as §4
[13] = target: T2, Bromodomain-containing protein 4; experiment: Induction of BRD4 degradation in human PC-3 cells incubated for 16 hrs by immunoblotting analysis; type: cell-based; in short: as §3
[14] = target: T1, Bromodomain-containing protein 3; experiment: Induction of BRD3 degradation in human MDA-MB-231 cells at 0.025 to 2.5 uM incubated for 24 hrs by qRT-PCR analysis; type: cell-based; conditions: dose 0.025-2.5 µM; in short: as §2
Target sequence in this assay (Q15059 2-726 limits assumed): as the sequence (Q15059 2-726 limits assumed) above

[15] = Induction of degradation in human PC-3 cells incubated for 16 hrs by immunoblotting analysis
[16] = target: T3, Bromodomain-containing protein 2; experiment: Induction of BRD2 degradation in human PC-3 cells incubated for 16 hrs by immunoblotting analysis; type: cell-based; in short: as §3
Target sequence in this assay (P25440 whole entry, the tested form may be a part): as the sequence (P25440 whole entry, the tested form may be a part) above

[17] = target: T4, Bromodomain testis-specific protein (Homo sapiens, UniProt Q58F21); experiment: Binding affinity to human partial length BRDT BD1 (N21 to E137 residues) expressed in bacterial expression system assessed as change in melting temperature at 50 uM at 20 to 85 degreeC by SYPRO orange staining based thermal shift assay; in short: as §1
[18] = target: T2, Bromodomain-containing protein 4; experiment: Induction of BRD4 degradation in human MDA-MB-231 cells at 0.025 to 2.5 uM incubated for 24 hrs by qRT-PCR analysis; type: cell-based; conditions: dose 0.025-2.5 µM; in short: as §2
[19] = target: T2, Bromodomain-containing protein 4; conditions: dose 50.0 µM
[20] = target: T1, Bromodomain-containing protein 3; experiment: Induction of BRD3 degradation in human MDA-MB-231 cells incubated for 16 hrs by immunoblotting analysis; type: cell-based; in short: as §3
[21] = target: T2, Bromodomain-containing protein 4; conditions: dose 50.0 µM; remark: listed apart in the source
VCaP [22] = experiment: Downregulation of AR […] expression in human VCaP cells incubated for 24 hrs by qRT-PCR analysis; type: functional, cell-based; conditions: dose 25-2500 nM; in short: as §4
[23] = target: T4, Bromodomain testis-specific protein; experiment: Binding affinity to human partial length BRDT BD2 (K250 to E382 residues) expressed in bacterial expression system assessed as change in melting temperature at 50 uM at 20 to 85 degreeC by SYPRO orange staining based thermal shift assay; in short: as §1
VCaP [24] = experiment: Antiproliferative activity against AR-positive human VCaP cells assessed as reduction in cell viability measured after 72 hrs by MTS assay; type: functional, cell-based
In short: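 VCaP cells in 96-well plates, compound serially diluted in DMSO and run in triplicate wells for 72 h. MTS reagent added for 2 h, absorbance read at 490 nm. % cytotoxicity = (A_medium − A_treatment)/A_medium × 100. EC50 and SD taken from dose-response curves, at least three independent experiments.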

For CC(=O)OC[C@]12CC[C@H]3[C@@H](C[C@H]4O[C@]45CC=CC(=O)[C@]35C)[C@]1(O)CC[C@@]2(O)[C@@](C)(O)[C@H]1CC(C)=C(C)C(=O)O1, the ΔTm [1] was 7.45 °C, the Activity (MDA-MB-231) was “inactive” and the Activity [2] was “Dose-Dependent Effect”. For the same compound, the DC50 [2] was 7290 nM, the Activity [3] was “inactive” and the Activity (VCaP [4]) was “Dose-Dependent Effect”. The IC50 [5] was 103 nM, the IC50 [6] was 244 nM and the Activity (VCaP [7]) was “Dose-Dependent Effect”. The EC50 [8] was 30.3 nM, the ΔTm [9] was 10.4 °C and the Activity [10] was “Dose-Dependent Effect”. For the same compound, the DC50 [10] was 41.6 nM, the IC50 [11] was 17.9 nM and the Activity (VCaP [12]) was “Dose-Dependent Effect”. For the same compound, the Activity [13] was “Dose-Dependent Effect”, the DC50 [13] was 56.7 nM and the Activity [14] was “inactive”. For the same compound, the Activity [15] was “Dose-Dependent Effect”, the DC50 [16] was > 10000 nM and the ΔTm [17] was 9.57 °C. The Activity [18] was “inactive”, the ΔTm [19] was 11.8 °C and the Activity [20] was “Dose-Dependent Effect”. For the same compound, the DC50 [20] was 23.9 nM, the ΔTm [21] was 7.33 °C and the Activity (VCaP [22]) was “Dose-Dependent Effect”. For the same compound, the ΔTm [23] was 7.58 °C and the EC50 (VCaP [24]) was 30.5 nM.
